Among the data in the array DNA melting data of Ke et al. (doi:10.1101/2024.01.08.574731) are Tm and folding enthalpy values, retold here.

The nature of series [1]: melting temperature; fluorescence melt of hairpins on a sequencing array, two-state fit, raised by 9.35 °C to match UV melts. As to conditions: sodium 0.088 M. The gist of the method: (§1)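 Cy3 fluorescence of library hairpins on a sequenced MiSeq flow cell, with annealed Cy3 and quencher oligos, was imaged in 50 mM Na-HEPES pH 8.0, 25 mM NaCl in 2.5 °C steps up to 60 °C. Signals were normalised to pre-quench Cy3 and to control variants. Melting temperature and folding enthalpy came from bootstrapped two-state fits, inverse-variance combined over four replicates. Fitted temperatures were raised by 9.35 °C to match UV melts.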

Series [2] in a line: folding enthalpy; higher = less favourable; fluorescence melt of hairpins on a sequencing array, two-state fit. As to conditions: sodium 0.088 M. The gist of the method: as §1

For GATCCTCTTTAGGATC ((((((....)))))), the Tm in series [1] was 52 °C. Moreover, in series [2], the folding enthalpy is -46.6 kcal/mol.
Taken in the same sequence, the figures for GGGCACCGAAAGGTCCC (((.(((....)))))) were 54.5 °C and -34 kcal/mol.
Take GCGCATGGAAACACACGC (((..((....))..))): in series [1], the Tm worked out at 29.6 °C. The folding enthalpy in series [2] was -19.4 kcal/mol.
The like results for GGTGCCACGAAAGTGACC (((..(((....)))))) were, in that order, 35.5 °C and -15.5 kcal/mol.
The like results for GCGTAGGGAAACCCACAC (.((.((....)).)).) were, in that order, 21.3 °C and -10.6 kcal/mol.
Taken in the same sequence, the figures for GCGCCGCGAAAGCGAAGC ((..(((....)))..)) were 64.8 °C and -32 kcal/mol.
In the case of GTAATAGGAAACTATTGC (.(((((....))))).), the Tm in series [1] came out at 34.2 °C. The folding enthalpy in series [2] is -18.7 kcal/mol.
Taken in the same sequence, the figures for GATCGCAGTGCGATC ((((((...)))))) were 67.6 °C and -30.1 kcal/mol.
Turning to GCGGTGGGAAACTACCGC (((((.(....).))))), in series [1], the Tm came to 60.5 °C. The folding enthalpy in series [2] is -37.5 kcal/mol.
Taken in the same sequence, the figures for GCTAAGGGAAACCCTAGC ((((.((....)).)))) were 42.7 °C and -32.5 kcal/mol.
The like results for CGAACGGAAACGTCGTCG ((((((....)))..))) were, in that order, 47.1 °C and -18.3 kcal/mol.
Turning to GAGAGCGGAAACGCTCCC (.(((((....))))).), in series [1], the Tm came to 46.1 °C. Also, the folding enthalpy in series [2] was -9.72 kcal/mol.
The like results for GTCATTCGAAAGAAGGAC (((.(((....))).))) were, in that order, 51.9 °C and -42.5 kcal/mol.
Taken in the same sequence, the figures for GGGACGGCGAAAGCCCCC (((..(((....)))))) were 42.3 °C and -14.8 kcal/mol.
For the sequence GCAAACCCGAAAGGGTGC (((..(((....)))))), in series [1], the Tm turned out to be 51.7 °C. Moreover, the folding enthalpy in series [2] is -17.5 kcal/mol.
The like results for GGGTACGGAAACGTGCCC (((.(((....))).))) were, in that order, 60.1 °C and -53.5 kcal/mol.
With GATCAGCGTCCTGATC ((((((....)))))), the Tm in series [1] worked out at 49 °C. In series [2], the folding enthalpy is -32.4 kcal/mol.
Take GTTTGGACGAAAGTCAAC (((..(((....)))))): the Tm in series [1] worked out at 34.7 °C. Besides, the folding enthalpy in series [2] was -12.7 kcal/mol.
The like results for GGTATGGGAAACCATACC (((((((....))))))) were, in that order, 58 °C and -45.3 kcal/mol.
The like results for GATCTCGGAAGAGATC ((((((....)))))) were, in that order, 63.6 °C and -37.4 kcal/mol.
The like results for GCAAGGCGAAAGCTGTGC (((..((....))..))) were, in that order, 52.8 °C and -18.1 kcal/mol.
On to GCGAGTTTCGC ((((...)))), for which the Tm in series [1] was found to be 51 °C. Further, the folding enthalpy in series [2] is -17.3 kcal/mol.
The like results for GGCCTCGCGAAAGCGGCC (((..(((....)))))) were, in that order, 59.4 °C and -17.5 kcal/mol.
The like results for GATCCACTAATGGATC ((((((....)))))) were, in that order, 49.8 °C and -32.7 kcal/mol.
The like results for GCGAGATGTCGC ((((....)))) were, in that order, 49.4 °C and -19.1 kcal/mol.
For GTGCTGCGAAAGCACCAC (((.(((....))).))), the Tm in series [1] turned out to be 52.6 °C. The folding enthalpy in series [2] was -15 kcal/mol.
In the case of GCGTTGCGAAAGCCGCGC (((..((....))..))), the Tm in series [1] was 63.3 °C. The folding enthalpy in series [2] was -21.9 kcal/mol.
Consider GCCTGGCGAAAGCCGCGC ((..(((....)))..)), for which the Tm in series [1] is 52.3 °C. Also, the folding enthalpy in series [2] is -16.8 kcal/mol.
The like results for GATCCCACTGGGGATC ((((((....)))))) were, in that order, 62.4 °C and -30.7 kcal/mol.
The like results for GTGCCGCGAAAGCGCCAC (((.(((....))).))) were, in that order, 53.8 °C and -18.2 kcal/mol.
For GATCAGTAAACTGATC ((((((....)))))), the Tm in series [1] is 50.8 °C. Besides, in series [2], the folding enthalpy was -37.4 kcal/mol.
Taken in the same sequence, the figures for GATCGGGCGACCGATC ((((((....)))))) were 63.1 °C and -44.9 kcal/mol.
For the sequence GTGTATGAAAATACAC ((((((....)))))), the Tm in series [1] stood at 52.5 °C. In series [2], the folding enthalpy is -36.1 kcal/mol.
Taken in the same sequence, the figures for GTGCTTCGAAAGAAACAC (((.(((....))).))) were 45.6 °C and -36 kcal/mol.
Taken in the same sequence, the figures for GATCCGCCGCGGATC ((((((...)))))) were 56.5 °C and -40.5 kcal/mol.
Taken in the same sequence, the figures for GGGGAAGGAAACTCCCCC ((((.((....)).)))) were 46.9 °C and -24.8 kcal/mol.
Turning to GATCCACCCGTGGATC ((((((....)))))), the Tm in series [1] was 57.9 °C. Further, in series [2], the folding enthalpy is -40.4 kcal/mol.
GCGTACGAAAGTACACGC ((((((....)))..))): the Tm in series [1] turned out to be 52.6 °C. In addition, the folding enthalpy in series [2] was -19.1 kcal/mol.
In the case of GCGGAGCGAAAGCAACGC (((..((....))..))), the Tm in series [1] was determined as 66.9 °C. Besides, the folding enthalpy in series [2] was -20.2 kcal/mol.
Taken in the same sequence, the figures for GTAGGAGGAAACTCCTGC (.(((((....))))).) were 46.8 °C and -22.3 kcal/mol.
The like results for GGTCATGCGAAAGCAACC (((..(((....)))))) were, in that order, 27 °C and -8.01 kcal/mol.
Taken in the same sequence, the figures for GCCCGGCGAAAGCAGAGC ((.(.((....)).).)) were 47.4 °C and -14.4 kcal/mol.
As for GAATCCGAAAGGACTTC ((((((....))).))), the Tm in series [1] is 35.8 °C. Besides, the folding enthalpy in series [2] was -19.4 kcal/mol.
The like results for GTGAGCGGAAACGCCCAC (((.(((....))).))) were, in that order, 51.1 °C and -23.7 kcal/mol.
Turning to GGTTTATCGAAAGATACC (((..(((....)))))), in series [1], the Tm was 28 °C. Besides, the folding enthalpy in series [2] was -12.3 kcal/mol.
The like results for GCGTCCGTACGC ((((....)))) were, in that order, 52.3 °C and -26.8 kcal/mol.
The like results for GCTGACGAAAGTCTAAGC ((((((....)))..))) were, in that order, 47.1 °C and -19.1 kcal/mol.
Consider GCATTGCGAAAGCACAGC ((..(((....)))..)), for which the Tm in series [1] came out at 35.4 °C. Moreover, the folding enthalpy in series [2] was -15.2 kcal/mol.
Taken in the same sequence, the figures for GATGAACGAAAGTTATC (((.(((....)))))) were 28.4 °C and -11.1 kcal/mol.
Consider GCCGGGCGAAAGCTCTGC ((.(.((....)).).)), for which the Tm in series [1] was 41.4 °C. In addition, in series [2], the folding enthalpy was -18.5 kcal/mol.
Turning to GGAGCAGGAAACTGTTCC (((.(((....))).))), the Tm in series [1] was 48 °C. For the same sequence, the folding enthalpy in series [2] is -29.5 kcal/mol.
For the sequence GGCATCGAAAGATCCGCC ((((((....)))..))), the Tm in series [1] was 49.3 °C. Besides, the folding enthalpy in series [2] was -19.2 kcal/mol.
Taken in the same sequence, the figures for GAGCGAACGAAAGTTCTC (((..(((....)))))) were 27.4 °C and -9.38 kcal/mol.
Taken in the same sequence, the figures for GGTCTCGAAAGAGCTACC ((((((....)))..))) were 36 °C and -13.9 kcal/mol.
The like results for GCTCAAGGAAACTTGAAC (.(((((....))))).) were, in that order, 31.8 °C and -15 kcal/mol.
GCGGTTGGAAACAATCGC (((.(((....))).))): the Tm in series [1] was 56.1 °C. For the same sequence, in series [2], the folding enthalpy is -40.8 kcal/mol.
For GCAACAGGAAACTATTGC ((((.((....)).)))), the Tm in series [1] was found to be 31.8 °C. Further, in series [2], the folding enthalpy was -19.2 kcal/mol.
Turning to GCGATCGAAAGATGTCGC ((((((....)))..))), the Tm in series [1] stood at 43 °C. For the same sequence, in series [2], the folding enthalpy is -22.4 kcal/mol.
Regarding GTTTGCGAAAGCATAAAC ((((((....)))..))), the Tm in series [1] was found to be 31.5 °C. Also, the folding enthalpy in series [2] is -13 kcal/mol.
With GCGGATGCCCGC ((((....)))), the Tm in series [1] came out at 55 °C. Also, in series [2], the folding enthalpy was -14.4 kcal/mol.
As to GCAGCCGAAAGGCACTGC ((((((....)))..))), the Tm in series [1] worked out at 45.4 °C. Moreover, in series [2], the folding enthalpy is -13.7 kcal/mol.
For the sequence GCATGAGGAAACTCATGC (((((((....))))))), the Tm in series [1] was determined as 65.3 °C. For the same sequence, the folding enthalpy in series [2] was -40.3 kcal/mol.
On to GGAATCGAAAGATTGTCC ((((((....)))..))), for which the Tm in series [1] turned out to be 27.2 °C. Also, the folding enthalpy in series [2] is -11.1 kcal/mol.
Taken in the same sequence, the figures for GGATCGCCGAAAGGCTCC (((..(((....)))))) were 30.4 °C and -11 kcal/mol.
As for GCTTCAGGAAACTGAAAC (.(((((....))))).), the Tm in series [1] amounted to 31.5 °C. Further, the folding enthalpy in series [2] is -15 kcal/mol.
On to CGTTGGCGGAAACGCACG (((..(((....)))))), for which the Tm in series [1] stood at 41.1 °C. Further, the folding enthalpy in series [2] was -14.6 kcal/mol.
The like results for GAATACGAAAGTACTTC ((((((....))).))) were, in that order, 30.2 °C and -17 kcal/mol.
Taken in the same sequence, the figures for GATCAATGCGTTGATC ((((((....)))))) were 50.9 °C and -45.6 kcal/mol.
The like results for GTTCTAGGAAACTAGAAC (((((((....))))))) were, in that order, 53.1 °C and -35 kcal/mol.
For GATCGGATCGCCGATC ((((((....)))))), the Tm in series [1] is 55.8 °C. Also, the folding enthalpy in series [2] was -32.2 kcal/mol.
As for GCGAAGGGAAACCCTCGC ((((.((....)).)))), the Tm in series [1] turned out to be 53.4 °C. The folding enthalpy in series [2] was -42.3 kcal/mol.
In the case of GTTCCCGAAAGGGGGAAC ((((((....)))..))), the Tm in series [1] was determined as 48.4 °C. The folding enthalpy in series [2] is -19.3 kcal/mol.
The like results for GCACGGCGAAAGCCCCGC ((..(((....)))..)) were, in that order, 32.2 °C and -8.33 kcal/mol.
Taken in the same sequence, the figures for GATCCCTAGCGGGATC ((((((....)))))) were 59.1 °C and -34.5 kcal/mol.
